From ChEMBL document CHEMBL1126893, “Synthesis and CLOGP correlation of imidooxy anticonvulsants” (J Med Chem, 1993)
The source made the active and inactive calls.

What was measured:
Mus musculus [1] = assay: Time of peak effect of activity of compound was measured by both MES and sc Met test in mice; assay type: functional
Summary of the method: (§1)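 Phase II quantification in mice after ip dosing. ED50 (scMet or MES) measured at the time of peak effect. TD50 (rotorod neurologic deficit) measured at the time of peak neurologic deficit. Medians and 95% confidence limits by the Litchfield-Wilcoxon method. Protective index = TD50/ED50. Time of peak effect determined in the MES or scMet test.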

Mus musculus [2] = assay: Time of peak effect of toxicity of compound was measured by both MES and sc Met test in mice; assay type: functional; summary of the method: as §1
Rattus norvegicus = assay: Effective dose was measured in rat by subcutaneous pentylenetetrazole method by ip administration; NE= Not effective; assay type: functional, organism-based
Mus musculus [3] = assay: Anticonvulsant activity was measured by rotarod toxicity test on mice at 30 min at the dose of 300 mg/kg; number of animals protected/number of animals tested 1/4; assay type: functional
Mus musculus [4] = assay: Anticonvulsant activity was measured by rotarod toxicity test on mice at 4 h at the dose of 300 mg/kg; number of animals protected/number of animals tested 0/2; assay type: functional
Mus musculus [5] = assay: Anticonvulsant activity was measured by subcutaneous pentylenetetrazole test on mice at 30 min at the dose of 300 mg/kg; number of animals protected/number of animals tested 1/1; assay type: functional
Mus musculus [6] = assay: Effective dose was measured in mouse by maximal electroshock method by ip administration.; assay type: functional; summary of the method: as §1
Mus musculus [7] = assay: Effective dose was measured in mouse by subcutaneous pentylenetetrazole method by ip administration.; assay type: functional; summary of the method: as §1
Mus musculus [8] = assay: Anticonvulsant activity was measured by rotarod toxicity teston mice at 0.25 hr at the dose of 100 mg/kg; number of animals protected/number of animals tested 0/2; assay type: functional
Mus musculus [9] = assay: Anticonvulsant activity was measured by rotarod toxicity test on mice at 1 hr at the dose of 100 mg/kg; number of animals protected/number of animals tested 0/2; assay type: functional
Mus musculus [10] = assay: Elevation of threshold for electroshock induced seizures in mice was measured by ip administration after 0.5 hr at the dose of 100 mg/kg; No. of mice protected/no tested 1/12; assay type: functional; settings: route intraperitoneal
Mus musculus [11] = assay: Elevation of threshold for electroshock induced seizures in mice was measured by ip administration after 0.5 hr at the dose of 150 mg/kg; No. of mice protected/no tested 3/12; assay type: functional; settings: route intraperitoneal
Mus musculus [12] = assay: Elevation of threshold for electroshock induced seizures in mice was measured by ip administration after 0.5 hr at the dose of 200 mg/kg; No. of mice protected/no tested 5/12; assay type: functional; settings: route intraperitoneal
Mus musculus [13] = assay: Elevation of threshold for electroshock induced seizures in mice was measured by ip administration after 0.5 hr at the dose of 250 mg/kg; No. of mice protected/no tested 5/8; assay type: functional; settings: route intraperitoneal
Mus musculus [14] = species: Mus musculus; assay: ED50 value of compound was expressed as dose protecting 50% of mice from tonic hind limb extension; assay type: functional; settings: Hindlimb
Summary of the method: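 Maximal electroshock test in male CF1 mice (23-34 g). Compound given as a 0.5% methylcellulose suspension ip or po, with testing at 0.5 h after several doses. Endpoint is protection from tonic hind limb extension.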

Mus musculus [15] = assay: Anticonvulsant activity was measured by maximal electroshock test on mice at 30 min at the dose of 300 mg/kg; number of animals protected/number of animals tested 1/1; assay type: functional
Mus musculus [16] = assay: Anticonvulsant activity was measured by maximal electroshock test on mice at 4 h at the dose of 300 mg/kg; number of animals protected/number of animals tested 1/1; assay type: functional
Mus musculus [17] = assay: Anticonvulsant activity was measured by subcutaneous pentylenetetrazole test on mice at 4 hr at the dose of 300 mg/kg; number of animals protected/number of animals tested 1/1; assay type: functional
Mus musculus [18] = species: Mus musculus; assay: Protective index (TD50/ED50) value in MES test in mice; assay type: functional
Mus musculus [19] = species: Mus musculus; assay: Protective index (TD50/ED50) value in scMET test in mice; assay type: functional; summary of the method: as §1
Mus musculus [20] = assay: Anticonvulsant activity was measured by maximal electroshock test on mice at 0.25 hr at the dose of 100 mg/kg; number of animals protected/number of animals tested 0/2; assay type: functional
Mus musculus [21] = assay: Anticonvulsant activity was measured by maximal electroshock test on mice at 0.25 hr at the dose of 50 mg/kg; number of animals protected/number of animals tested 0/4; assay type: functional
Mus musculus [22] = assay: Anticonvulsant activity was measured by maximal electroshock test on mice at 0.50 hr at the dose of 50 mg/kg; number of animals protected/number of animals tested 0/4; assay type: functional
Mus musculus [23] = assay: Anticonvulsant activity was measured by rotarod toxicity test on mice at 30 min at the dose of 300 mg/kg; number of animals protected/number of animals tested, 4/4; assay type: functional
Mus musculus [24] = assay: Anticonvulsant activity was measured by rotarod toxicity test on mice at 4 hr at the dose of 100 mg/kg; number of animals protected/number of animals tested 0/4; assay type: functional
Mus musculus [25] = assay: Anticonvulsant activity was measured by rotarod toxicity test on mice at 4 hr at the dose of 300 mg/kg; number of animals protected/number of animals tested, 2/2; assay type: functional
Mus musculus [26] = assay: Anticonvulsant activity was measured by subcutaneous pentylenetetrazole test on mice at 30 min at the dose of 100 mg/kg; number of animals protected/number of animals tested, 0/1; assay type: functional
Mus musculus [27] = assay: Anticonvulsant activity was measured by subcutaneous pentylenetetrazole test on mice at 30 min at the dose of 300 mg/kg; number of animals protected/number of animals tested, 1/1; assay type: functional
Mus musculus [28] = assay: Anticonvulsant activity was measured by subcutaneous pentylenetetrazole test on mice at 4 hr at the dose of 100 mg/kg; number of animals protected/number of animals tested, 0/3; assay type: functional
Mus musculus [29] = assay: Anticonvulsant activity was measured by rotarod toxicity test on mice at 2 hr at the dose of 50 mg/kg;number of animals protected/number of animals tested 0/4; assay type: functional
Mus musculus [30] = assay: Anticonvulsant activity was measured by rotarod toxicity test on mice at 30 min at the dose of 100 mg/kg; number of animals protected/number of animals tested, 0/8; assay type: functional
Mus musculus [31] = assay: Anticonvulsant activity was measured by rotarod toxicity teston mice at 0.25 hr at the dose of 50 mg/kg; number of animals protected/number of animals tested 0/4; assay type: functional
Mus musculus [32] = assay: Anticonvulsant activity was measured by rotarod toxicity teston mice at 0.50 hr at the dose of 50 mg/kg; number of animals protected/number of animals tested 0/4; assay type: functional
Mus musculus [33] = assay: Anticonvulsant activity was measured by rotarod toxicity test on mice at 1 hr at the dose of 50 mg/kg; number of animals protected/number of animals tested 0/4; assay type: functional
Mus musculus [34] = assay: Anticonvulsant activity was measured by maximal electroshock test on mice at 30 min at the dose of 300 mg/kg; number of animals protected/number of animals tested, 1/1; assay type: functional
Mus musculus [35] = assay: Anticonvulsant activity was measured by maximal electroshock test on mice at 30 min at the dose of 100 mg/kg; number of animals protected/number of animals tested, 2/3; assay type: functional
Mus musculus [36] = assay: Anticonvulsant activity was measured by maximal electroshock test on mice at 4 hr at the dose of 300 mg/kg; number of animals protected/number of animals tested, 0/1; assay type: functional
Mus musculus [37] = assay: Anticonvulsant activity was measured by rotarod toxicity test on mice at 4 hr at the dose of 50 mg/kg; number of animals protected/number of animals tested 0/4; assay type: functional
Mus musculus [38] = assay: Anticonvulsant activity was measured by subcutaneous pentylenetetrazole test on mice at 0.50 hr at the dose of 50 mg/kg; number of animals protected/number of animals tested 0/4; assay type: functional
Mus musculus [39] = assay: Anticonvulsant activity was measured by maximal electroshock test on mice at 4 hr at the dose of 100 mg/kg; number of animals protected/number of animals tested, 0/3; assay type: functional
Mus musculus [40] = assay: Anticonvulsant activity was measured by maximal electroshock test on mice at 4 hr at the dose of 50 mg/kg; number of animals protected/number of animals tested 0/4; assay type: functional
Mus musculus [41] = assay: Anticonvulsant activity was measured by subcutaneous pentylenetetrazole test on mice at 4 h at the dose of 300 mg/kg; number of animals protected/number of animals tested, 0/1; assay type: functional
Mus musculus [42] = assay: Anticonvulsant activity was measured by maximal electroshock test on mice at 1 hr at the dose of 50 mg/kg; number of animals protected/number of animals tested 1/4; assay type: functional
Mus musculus [43] = assay: Anticonvulsant activity was measured by maximal electroshock test on mice at 2 hr at the dose of 50 mg/kg; number of animals protected/number of animals tested 0/4; assay type: functional

Structure (SMILES): O=C1NC(=O)C(c2ccccc2)(c2ccccc2)N1 [PHENYTOIN]
- TPE (Mus musculus [1]): 2 toxicity
- TPE (Mus musculus [2]): 2
- ED50 (Rattus norvegicus): inactive

Structure (SMILES): O=C1CC2(CCCC2)C(=O)N1OCc1ccc(Cl)cc1Cl
- Ratio (Mus musculus [3]): 1
- Ratio (Mus musculus [4]): 0
- TPE (Mus musculus [1]): 1
- TPE (Mus musculus [2]): 0.5
- Ratio (Mus musculus [5]): 1
- ED50 (Mus musculus [6]): 241 mg/kg
- ED50 (Mus musculus [7]): 190 mg/kg
- Ratio (Mus musculus [8]): 0
- Ratio (Mus musculus [9]): 0
- Protection (Mus musculus [10]): 8.33%
- Protection (Mus musculus [11]): 25%
- Protection (Mus musculus [12]): 41.7%
- Protection (Mus musculus [13]): 62.5%
- ED50 (Mus musculus [14]): 216 mg/kg
- Ratio (Mus musculus [15]): 1
- Ratio (Mus musculus [16]): 1
- Ratio (Mus musculus [17]): 1
- PI (Mus musculus [18]): 1.5
- PI (Mus musculus [19]): 1.9
- Ratio (Mus musculus [20]): 0

Structure (SMILES): O=C1CC2(CCCC2)C(=O)N1OCc1cccc(Cl)c1
- Ratio (Mus musculus [21]): 0
- Ratio (Mus musculus [22]): 0
- Ratio (Mus musculus [23]): 4
- Ratio (Mus musculus [24]): 0
- Ratio (Mus musculus [25]): 2
- Ratio (Mus musculus [26]): 0
- Ratio (Mus musculus [27]): 1
- Ratio (Mus musculus [28]): 0
- Ratio (Mus musculus [29]): 0
- Ratio (Mus musculus [30]): 0
- Ratio (Mus musculus [31]): 0
- Ratio (Mus musculus [32]): 0
- Ratio (Mus musculus [33]): 0
- Ratio (Mus musculus [34]): 1
- Ratio (Mus musculus [35]): 2
- Ratio (Mus musculus [36]): 0
- Ratio (Mus musculus [37]): 0
- Ratio (Mus musculus [38]): 0
- Ratio (Mus musculus [39]): 0
- Ratio (Mus musculus [40]): 0
- Ratio (Mus musculus [41]): 0
- Ratio (Mus musculus [42]): 1
- Ratio (Mus musculus [43]): 0
